# Assay: Toxicity liver stage against HepG2, at 10uM
# Type: cell-based
# Set-up: test concentration 10 uM, cell line HepG2-A16-CD81EGFP
# Conditions: human, HepG2-A16-CD81EGFP cells; read-out: INHIBITION
# Method in brief: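 Uninfected HepG2-A16-CD81EGFP cells, 3 × 10^3 per well, 1536-well, plated on prespotted compound at 10 μM final, parasite-free screening media added to match infected plates; puromycin 10 μM positive, DMSO 0.5% negative; run in parallel with 48 h PbLuc assay at 37 °C, 5% CO2; viability by CellTiter-Glo luminescence, normalized to controls.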
row,SMILES,cytotoxicity at 10 µM
1,N#Cc1ncn(CCC(=O)Nc2ccc(Cl)cc2F)n1,-8.94%
2,O=C(NC[C@H]1OC[C@@H](NCc2cccs2)[C@@H]1O)N1CCOCC1,-3.53%
3,CN1CCN2C(=O)N(C3CCCCC3)C[C@H]2C1,-3.1%
4,Cc1cc(NCc2ccccc2)nc2[nH]nc(N)c12,-44%
5,O=C1COC2(CCN(C(=O)c3ccoc3)CC2)CN1Cc1cccnc1,5.29%
6,CN(CC1CC1)c1ccc2ccc(C(=O)NC3CCCCC3)cn12,-0.567%
7,N#CCC(=O)NCc1nnc2n1CCN(Cc1cccs1)C2,-136%
8,CS(=O)(=O)N1CCCC12CCCN(S(=O)(=O)c1ccc(F)c(F)c1)C2 (stereo not given),1.46%
9,O=C1NCC[C@]12CN(Cc1ccco1)C[C@H]2c1ccccc1,-139%
10,Cc1ccc(NC(=O)Cc2cnc3n(C)c(=O)[nH]c(=O)n23)cc1,8.24%
11,COc1ccc(C)cc1S(=O)(=O)NCC(c1cccn1C)N(C)C (stereo not given),-11.9%
12,O=S(=O)(c1cccnc1)N1CCN(CCn2ccnc2)CC1,-31.2%
13,CC(C)CCNC(=O)c1sccc1N(C)S(=O)(=O)c1ccccc1,9.33%
14,CN1CC2(COCCN(C(=O)c3ccco3)C2)OCC1=O (stereo not given),2.33%
15,O=C(c1cnccn1)N1CCN2C[C@H](OCc3ccccn3)C[C@H]2C1,-0.746%
16,CCN1Cc2c(C(=O)NCC3CC3)ncn2-c2ccccc2S1(=O)=O,-12.2%
17,O=C1CCC2(CCN(c3ncc(F)cn3)CC2)N1CCN1CCCC1,10.5%
18,O=C(O)c1ccn(COc2c(Cl)cccc2Cl)n1,8.71%
19,O=C1CCC(=O)c2oc3ccc(Br)cc3c2N1,2.44%
20,Brc1ccc2[nH]c3c(c2c1)CCCC3c1nn[nH]n1 (stereo not given),4.49%
21,CCn1cc(NC(=O)CN2CCC(Oc3ccccc3C)CC2)c(C)n1,0.343%
22,CC(=O)N[C@@H]1CN(C(=O)c2cccc(C)c2)C[C@H]1O,-2.48%

row,SMILES,cytotoxicity at 10 µM
1,Cc1nc(N)cc(C2CCN2CCOc2ccccc2)n1 (stereo not given),10%
2,Cc1cnc2[nH]c(C(F)(F)F)c(CN3CCOCC3)c2c1,11.7%
3,c1cc2cc[nH]c2c(CC2CN(Cc3cncs3)C2)n1,-0.54%
4,CC(C)(C)CN1CCC(c2nccnc2Nc2cnccn2)CC1,-4.98%
5,Cn1nc(-c2ccc(F)cc2)cc1C(=O)NCCn1ccnc1,3.68%
6,O=S(=O)(c1ccc2c(c1)CCC2)N1CCCC(Cn2cncn2)C1 (stereo not given),4.19%
7,CC(SCCC(=O)NC(N)=O)c1ccccc1F (stereo not given),5.87%
8,O=C(CCNC(=O)C1=Cc2ccccc2OC1)NCc1ccncc1,5.6%
9,CN(Cc1ccsc1)C(=O)c1nc(N2CCCC2)ncc1Cl,-45.5%
10,O=S(=O)(Cc1ccccc1)c1nnc(N2CCOCC2)s1,-4.65%
11,Cc1oncc1NS(=O)(=O)c1c[nH]c2ncccc12,-7.49%
12,Cc1cc(C)c2c(OCC(=O)N(C)CC(=O)NC(C)C)nn(C)c2n1,1.28%
13,Cc1ccccc1OCCCC(=O)N(C)CCC#N,2.33%
14,O=C(CN1CCN(c2ccnc3c(F)ccc(F)c23)CC1)N1CCCC1,17.4%
15,O=C(CCc1cccnc1)Nc1ccc(OCC2CCOCC2)cc1,-6.01%
16,CCOCC(=O)N(Cc1ccco1)c1ccc(OC)c(F)c1,-2.75%
17,COc1ccc(C(=O)NCCN(C)C)c(I)c1,-1.93%
18,CC(C)CCN1CCN(C(=O)c2c[nH]nn2)CC1,1.64%
19,Cc1ccc(Cc2sc(NC(=O)C(C)S(C)(=O)=O)nc2C)cc1 (stereo not given),13.1%
20,CC(C(=O)N1CCc2sccc2C1)N1CCC(N2CCCC2)CC1 (stereo not given),10.9%
21,CCc1nccn1CC(=O)Nc1cccc(C(=O)N(C)C)c1,-6.77%
22,Cc1noc(C)c1CNS(=O)(=O)N(C)Cc1ccc(Cl)cc1,11.2%

row,SMILES,cytotoxicity at 10 µM
1,NC(=O)NC(=O)CNc1cccc(C(=O)c2ccccc2)c1,7.95%
2,CC(C)c1noc(CS(=O)(=O)CC(=O)NCC(F)(F)F)n1,7.62%
3,CCc1ccc(C(=O)NC2CCN(c3cnn(C)c3)C2=O)o1 (stereo not given),-6.13%
4,Cc1ccc(C(=O)N2CCN(CCCSCC#N)CC2)o1,-11.1%
5,CCN(C(c1cccnc1)c1ccc2c(c1)CCO2)S(C)(=O)=O (stereo not given),-8.28%
6,Cc1cnn(CC2CCCN2C(=O)CCc2c(C)noc2Cl)c1 (stereo not given),-8.31%
7,Cc1cccc(CNCc2c(C(C)C)nn(C)c2N2CCOCC2)n1,-9.4%
8,CN(C)C(=O)N1Cc2nnn(CC3CC3)c2C(COCC2CC2)C1 (stereo not given),8.26%
9,O=C(c1ncccn1)N1C[C@H]2CCC[C@@]2(COCC2CCOCC2)C1,-1.11%
10,CCC(Nc1cccc(OC)c1)C(=O)NCc1ccc2[nH]c(=O)[nH]c2c1 (stereo not given),1.67%
11,CN(C)[C@@H]1C[C@@H](CO)N(C(=O)Nc2cccc(F)c2F)C1,-0.103%
12,CC(CN1CCC(CCO)CC1)n1cnc2ccccc21 (stereo not given),5.34%
13,CCOCCn1nc(C)cc1C(=O)N1CCCC[C@H](N(C)C)C1,-3.68%
14,COc1cccc(CC(C)NCC(=O)Nc2ccccc2C)c1 (stereo not given),-1.62%
15,COc1ncccc1CN1CCN(c2noc(C(C)C)n2)CC1,10.5%
16,O=C(c1cc(COc2ccc3c(c2)OCO3)[nH]n1)N1CCCC(O)C1 (stereo not given),-8.07%
17,Cc1nc(C)n(CC(C)C(=O)N2CCC(NS(C)(=O)=O)CC2)n1 (stereo not given),-4.4%
18,NC(=O)NCC(=O)N1CCC(c2cc(-c3ccccc3Cl)n[nH]2)CC1,-0.208%
19,N[C@@H]1CC[C@H](C(=O)NCc2ccc3nonc3c2)C1,-5.35%
20,O=C(N1CCOCC(O)C1)C1(c2ccc(Cl)cc2)CCC1 (stereo not given),-4.24%
21,Cc1cn(CC(=O)Nc2cc(C(C)C)nn2C)cn1,5.44%
22,CN(Cc1cnc(C(C)(C)C)nc1)Cc1nc2ccc(F)cc2[nH]1,-12.3%

row,SMILES,cytotoxicity at 10 µM
1,CCCN1CCCn2nc(CNC(=O)CC(C)n3ccnc3C)cc2C1 (stereo not given),-9.4%
2,COCCN1CCN(C(=O)c2cc(C(C)C)on2)[C@H]2CS(=O)(=O)C[C@H]21,-12%
3,C[C@@H]1CN(C2(C(=O)N3CCCCCC3)Cc3ccccc3C2)C[C@H](C)O1,-2.04%
4,Cc1ccccc1Oc1ncccc1CNS(C)(=O)=O,-22.1%
5,Cc1ccc(C)c(C(C(=O)O)N2CCCN(Cc3ccccn3)CC2)c1 (stereo not given),-15.6%
6,c1cn(Cc2nnc(C3CCN(c4nccs4)CC3)n2C2CC2)cn1,-7.6%
7,Cc1ccc(F)cc1C(=O)N1C[C@@H](CN2CCOCC2)[C@@H](CO)C1,-6.2%
8,CN1N=C(C(=O)N2CCCC(CCc3c(F)cccc3F)C2)CCC1=O (stereo not given),-7.41%
9,CCC(=O)N1CCC(O)(c2ncc(OC)nc2OC)CC1,3.03%
10,CC(=O)N(Cc1ncc(C(C)C)o1)C1CCN(Cc2ccno2)C1 (stereo not given),-11.1%
11,Cc1ccc(CCNC(=O)Nc2cc(C(F)(F)F)c[nH]c2=O)o1,-11.9%
12,Cc1nc2n(n1)CC(NCc1nc(-c3ccccn3)no1)CC2 (stereo not given),-12.4%
13,Cc1ccc(N2CCCN(C(=O)CC3C=CCC3)CC2)nn1 (stereo not given),-9.2%
14,Cc1n[nH]c(C)c1C1COCCN1C(=O)c1cccc(F)c1F (stereo not given),-8.45%
15,CC(C)(C)c1cccc(OCC(=O)NS(=O)(=O)c2cccnc2)c1,-12.5%
16,Cn1cc(Cl)cc1C(=O)N1CCCN(Cc2nccn2C)CC1,-6.04%
17,Cc1cc(NC(=O)CN2CCc3cnc(C(C)C)nc3C2)on1,-12.1%
18,Cn1c(CNCC2CCCN2c2cccnn2)nc2ccccc21 (stereo not given),-18.2%
19,CN1CCC/C1=N\S(=O)(=O)c1ccc(NC(=O)c2ccc(Cl)s2)cc1,1.55%
20,Cc1cc(N2CCC(C(=O)NC3CC3)CC2)nc(-c2ccncc2)n1,-17%
21,CN(C)c1ccc(C(=O)N2CCN(Cc3cscn3)CC2)cn1,-4.57%
22,Cc1cnn(CC2CCCN2CC(=O)Nc2cc(C)no2)c1 (stereo not given),2.27%

row,SMILES,cytotoxicity at 10 µM
1,Cn1ccc(CN2CCC(Cc3ccccc3)CC2)cc1=O,1.78%
2,Cc1nc2c(c(C)c1CC(=O)NCc1cccs1)c(=O)[nH]n2C,-34.2%
3,CCc1nc(C2CCCN(C(=O)NCCOC)C2)no1 (stereo not given),-0.775%
4,Cc1cc(NC(=O)CN2CCn3c(nnc3C(C)C)C2)on1,5.05%
5,c1cnc(-c2nc(CN3CCn4c(nnc4C4CC4)C3)cs2)nc1,-6.93%
6,Cc1nc(CNC(=O)Cn2nc(-c3ccc(F)cc3)oc2=O)cs1,1.12%
7,CCOc1ccnc(N2CCN(C(=O)c3cccnc3O)CC2)n1,-6.51%
8,CC(=O)Nc1nc(C(=O)N2CCCC2c2noc(C)n2)cs1 (stereo not given),-9.55%
9,CC(NC(=O)NCCOc1ccc(F)c(F)c1)c1nncn1C (stereo not given),-0.192%
10,O=C1CC2(CCCNC2)C(=O)N1Cc1cccc(F)c1 (stereo not given),3.56%
11,Cn1cc(CN2CCOC(c3cccc(-c4cncnc4)n3)C2)cn1 (stereo not given),4.74%
12,COc1cc(N2CCC3(CC2)CC(N2CCOCC2)C3)ncn1,-6.81%
13,CCn1nnc2c1C(COC)CN(Cc1cccs1)C2 (stereo not given),-16.5%
14,CNC(=O)CC1CC2(CCN(Cc3nccs3)CC2)c2ccccc21 (stereo not given),-15%
15,CCCS(=O)(=O)N1CCC2(CC1)CN(c1ccccn1)CCO2,6.66%
16,COCCN1C[C@@H]2CN(Cc3ccc(F)cc3)C[C@@H]2C1=O,-0.744%
17,CCS(=O)(=O)N1CCO[C@H]2[C@H](OCCCn3cccn3)CC[C@@H]21,-5.04%
18,CNC(=O)[C@@H](C1CCCCC1)N1CCC[C@H]1C(=O)NCCN1CCCC1,-4.31%
19,CS(=O)(=O)N1CCOCC2(CN(Cc3ccsc3)CCO2)C1 (stereo not given),-11.7%
20,O=C1CCC2(CCCN(C(=O)Cc3cccnc3)C2)N1 (stereo not given),6.88%
21,O=C(c1cccc(Cl)c1)N1CCCC2(CCCNC2)C1 (stereo not given),-152%
22,CN(C)CCNC(=O)[C@H]1C[C@H]2CN(C(=O)NCc3ccccc3)C[C@@H]1O2,1.96%

# Source: ChEMBL document CHEMBL4513216, “Probing the Open Global Health Chemical Diversity Library for Multistage-Active Starting Points for Next-Generation Antimalarials” (ACS Infect Dis, 2020)
